pIC50: −log10 of the molar value. Activity calls are given as the source filed them. The rule behind the calls is not given here.

System in one test: not listed separately
In words: Inhibition of Wnt/beta-catenin pathway in human HEK293 cells at 20 uM after 15 hrs by TOPflash dual luciferase reporter gene assay. The test is classed as cell-based.
Details: not given
Put shortly:
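HEK293 TOPFlash reporter cells were seeded at 15,000 cells/well in duplicate and grown 24 h. Compounds were then added with Wnt3a-conditioned medium from Wnt3a-secreting L cells (0.22-filtered, two harvests combined); controls ran with or without Wnt3a-CM. After 15 h, dual luciferase activity was read as RLU normalized to cell titer, averaged over three experiments. Single-concentration screen at 20 µM.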
In general, inhibition refers to the change of the read-out against control, counted positive when it falls. `CC(=O)Oc1ccc(/C=C/C(=O)O[C@H]2Cc3cc4ccc(=O)oc4cc3OC2(C)C)cc1OC(C)=O` registered an inhibition of 94%. On the same count and under the same terms, in the case of `CC1(C)Oc2cc3oc(=O)ccc3cc2C[C@@H]1OC(=O)/C=C/c1ccccc1` it was 81.1%; in that of `CC1(C)Oc2cc3oc(=O)ccc3cc2C[C@@H]1OC(=O)CCc1ccc(O)c(O)c1`, 68%; in that of `CC1(C)Oc2cc3oc(=O)ccc3cc2C[C@@H]1OC(=O)/C=C/c1ccccc1O`, 94.2%. The same measure, in the same setting: the result for `COc1ccc(OC)c(CCC(=O)O[C@H]2Cc3cc4ccc(=O)oc4cc3OC2(C)C)c1` reads 19.9%.

Turning to `CC1(C)Oc2cc3oc(=O)ccc3cc2C[C@@H]1OC(=O)/C=C/c1ccc(O)cc1`, the inhibition worked out at 78.1%. Same read-out and setting: the result for `CC1(C)Oc2cc3oc(=O)ccc3cc2C[C@@H]1OC(=O)CCc1cccc(O)c1O` reads 81.4%; that for `CC1(C)Oc2cc3oc(=O)ccc3cc2C[C@@H]1OC(=O)/C=C/c1cccc(O)c1`, 93.3%; that for `CC1(C)Oc2cc3oc(=O)ccc3cc2C[C@@H]1OC(=O)CCc1cccc(O)c1`, 42%. Still for that read-out and setting: the result for `COc1ccc(/C=C/C(=O)O[C@H]2Cc3cc4ccc(=O)oc4cc3OC2(C)C)cc1` reads 54.8%; that for `CC(=O)Oc1cccc(CCC(=O)O[C@H]2Cc3cc4ccc(=O)oc4cc3OC2(C)C)c1`, 27.5%; that for `COc1ccc(/C=C/C(=O)O[C@H]2Cc3cc4ccc(=O)oc4cc3OC2(C)C)c(OC)c1`, 52.8%. Same read-out and setting: in the case of `CC(=O)Oc1ccccc1CCC(=O)O[C@H]1Cc2cc3ccc(=O)oc3cc2OC1(C)C` it was 23.1%; in that of `CC(=O)Oc1ccc(CCC(=O)O[C@H]2Cc3cc4ccc(=O)oc4cc3OC2(C)C)cc1OC(C)=O`, 46.4%. `COc1ccccc1CCC(=O)O[C@H]1Cc2cc3ccc(=O)oc3cc2OC1(C)C` showed an inhibition of 50.4%. Same read-out and setting: in the case of `CC1(C)Oc2cc3oc(=O)ccc3cc2C[C@@H]1OC(=O)/C=C/c1cc(O)c(O)c(O)c1` it was 75.3%. As for `COc1cc(OC)c(OC)cc1/C=C/C(=O)O[C@H]1Cc2cc3ccc(=O)oc3cc2OC1(C)C`, the inhibition came out at 59.6%. Same read-out and setting: the result for `CC1(C)Oc2cc3oc(=O)ccc3cc2C[C@@H]1OC(=O)/C=C/c1cccc(O)c1O` reads 95.7%.

Consider `CC(=O)Oc1cccc(/C=C/C(=O)O[C@H]2Cc3cc4ccc(=O)oc4cc3OC2(C)C)c1`, for which the inhibition was 97%.

`COc1cccc(CCC(=O)O[C@H]2Cc3cc4ccc(=O)oc4cc3OC2(C)C)c1` yielded an inhibition of 49.9%. For `COc1ccc(CCC(=O)O[C@H]2Cc3cc4ccc(=O)oc4cc3OC2(C)C)c(OC)c1`, the inhibition was found to be 18.8%. On the same count and under the same terms, the result for `CC1(C)Oc2cc3oc(=O)ccc3cc2C[C@@H]1OC(=O)CCc1ccccc1O` reads 10%. Consider `COc1ccccc1/C=C/C(=O)O[C@H]1Cc2cc3ccc(=O)oc3cc2OC1(C)C`, for which the inhibition is 88.3%. On the same count and under the same terms, in the case of `COc1cccc(/C=C/C(=O)O[C@H]2Cc3cc4ccc(=O)oc4cc3OC2(C)C)c1OC` it was 57.8%; in that of `CC(=O)Oc1ccccc1/C=C/C(=O)O[C@H]1Cc2cc3ccc(=O)oc3cc2OC1(C)C`, 95.9%; in that of `CC1(C)Oc2cc3oc(=O)ccc3cc2C[C@@H]1OC(=O)/C=C/c1cccc(F)c1`, 93.6%. Still for that read-out and setting: the result for `COc1ccc(CCC(=O)O[C@H]2Cc3cc4ccc(=O)oc4cc3OC2(C)C)cc1OC` reads 25.1%; that for `CC1(C)Oc2cc3oc(=O)ccc3cc2C[C@@H]1OC(=O)CCc1ccccc1`, 10.6%; that for `CC(=O)Oc1ccc(CCC(=O)O[C@H]2Cc3cc4ccc(=O)oc4cc3OC2(C)C)cc1`, 12%. Same read-out and setting: in the case of `COc1ccc(CCC(=O)O[C@H]2Cc3cc4ccc(=O)oc4cc3OC2(C)C)cc1` it was 41.5%; in that of `COc1ccc(OC)c(/C=C/C(=O)O[C@H]2Cc3cc4ccc(=O)oc4cc3OC2(C)C)c1`, 65.3%; in that of `CC(=O)Oc1ccc(/C=C/C(=O)O[C@H]2Cc3cc4ccc(=O)oc4cc3OC2(C)C)cc1`, 79.6%. For the compound `CC1(C)Oc2cc3oc(=O)ccc3cc2C[C@@H]1OC(=O)/C=C/c1ccc(Br)cc1`, the inhibition came out at 40.1%. Still for that read-out and setting: in the case of `CC(C)=CC(=O)O[C@H]1Cc2cc3ccc(=O)oc3cc2OC1(C)C` [DECURSIN] it was 79.4%; in that of `CC(=O)Oc1cccc(CCC(=O)O[C@H]2Cc3cc4ccc(=O)oc4cc3OC2(C)C)c1OC(C)=O`, 77.7%; in that of `COc1cccc(/C=C/C(=O)O[C@H]2Cc3cc4ccc(=O)oc4cc3OC2(C)C)c1`, 87.5%. Still for that read-out and setting: in the case of `COc1cc(/C=C/C(=O)O[C@H]2Cc3cc4ccc(=O)oc4cc3OC2(C)C)cc(OC)c1OC` it was 46.9%. Compound `COc1ccc(/C=C/C(=O)O[C@H]2Cc3cc4ccc(=O)oc4cc3OC2(C)C)cc1OC` gave an inhibition of 42.3%. In turn, `CC1(C)Oc2cc3oc(=O)ccc3cc2C[C@@H]1OC(=O)/C=C/c1cccc(Br)c1` returned an inhibition of 84.8%. The same measure, in the same setting: the result for `CC1(C)Oc2cc3oc(=O)ccc3cc2C[C@@H]1OC(=O)CCc1ccc(O)cc1` reads 32.8%; that for `COc1cccc(CCC(=O)O[C@H]2Cc3cc4ccc(=O)oc4cc3OC2(C)C)c1OC`, 13.5%. Still for that read-out and setting: the result for `CC1(C)Oc2cc3oc(=O)ccc3cc2C[C@@H]1OC(=O)/C=C/c1ccc([N+](=O)[O-])cc1` reads 34.3%; that for `CC(=O)Oc1cccc(/C=C/C(=O)O[C@H]2Cc3cc4ccc(=O)oc4cc3OC2(C)C)c1OC(C)=O`, 89.7%. Same read-out and setting: the result for `CC1(C)Oc2cc3oc(=O)ccc3cc2C[C@@H]1OC(=O)/C=C/c1ccc(O)c(O)c1` reads 99.5%. Take `CC(=O)Oc1cc(/C=C/C(=O)O[C@H]2Cc3cc4ccc(=O)oc4cc3OC2(C)C)cc(OC(C)=O)c1OC(C)=O`: the inhibition was 67.4%.

System in the next test: not listed separately
As to the kind of experiment: Cytotoxicity against human PC3 cells assessed as cell viability after 24 to 48 hrs by cell Titer-Glo assay. The test is classed as functional, cell-based. The settings on record: PC-3. Put shortly: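 Androgen-independent PC3 cells in 96-well plates were exposed to varying compound concentrations for 24 h (figure legend) or 48 h (methods note). Viability was measured in triplicate with the CellTiter-Glo luminescent assay.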
For orientation: Cellular ATP, detected with luciferase, serves as a proxy for viable cell number.
Usually pIC50 stands for the IC50 on a negative log10 scale, so that one unit is a factor of ten. As for `CC(=O)Oc1cccc(/C=C/C(=O)O[C@H]2Cc3cc4ccc(=O)oc4cc3OC2(C)C)c1`, the pIC50 is 5.05.

System in the next test: not listed separately
As to the kind of experiment: Inhibition of Wnt/beta-catenin pathway in human HEK293 cells assessed as decrease in Wnt3a-CM-induced beta-catenin response transcription after 15 hrs by TOPflash dual luciferase reporter gene assay. The test is classed as cell-based. To be noted: HEK293, 15 h.
As for `CC(=O)Oc1cccc(/C=C/C(=O)O[C@H]2Cc3cc4ccc(=O)oc4cc3OC2(C)C)c1`, the pIC50 was 5.01.

A further test deals with T1, Catenin beta-1 (Homo sapiens) (UniProt P35222).
T1 sequence (whole entry): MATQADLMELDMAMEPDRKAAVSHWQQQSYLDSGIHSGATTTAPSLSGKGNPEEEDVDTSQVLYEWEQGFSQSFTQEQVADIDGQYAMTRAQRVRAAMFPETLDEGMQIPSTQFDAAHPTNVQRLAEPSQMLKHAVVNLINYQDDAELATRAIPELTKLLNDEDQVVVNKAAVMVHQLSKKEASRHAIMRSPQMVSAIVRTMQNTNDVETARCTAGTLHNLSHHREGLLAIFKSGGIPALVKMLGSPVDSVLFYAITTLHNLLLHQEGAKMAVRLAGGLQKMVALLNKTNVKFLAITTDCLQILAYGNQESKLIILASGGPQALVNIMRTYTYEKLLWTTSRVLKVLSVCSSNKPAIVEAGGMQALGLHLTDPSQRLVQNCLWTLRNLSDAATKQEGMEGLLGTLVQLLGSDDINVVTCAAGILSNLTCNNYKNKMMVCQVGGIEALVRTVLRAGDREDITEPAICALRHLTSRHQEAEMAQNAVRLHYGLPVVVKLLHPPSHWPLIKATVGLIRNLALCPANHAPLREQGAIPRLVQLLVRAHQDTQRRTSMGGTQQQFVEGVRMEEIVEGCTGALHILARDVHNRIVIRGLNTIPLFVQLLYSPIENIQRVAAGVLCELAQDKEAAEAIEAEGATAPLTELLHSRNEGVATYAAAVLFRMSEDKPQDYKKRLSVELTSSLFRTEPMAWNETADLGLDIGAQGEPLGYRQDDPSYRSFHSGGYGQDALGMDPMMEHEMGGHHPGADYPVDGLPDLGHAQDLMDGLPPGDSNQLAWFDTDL
As to the kind of experiment: Downregulation of Wnt3a-CM-induced beta-catenin levels in human HEK293 cells at 12.5 to 50 uM after 15 hrs by Western blot analysis. It is filed as cell-based.
Details: not given
Put shortly: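 HEK293 reporter cells were treated with vehicle (DMSO) or compound in the presence of Wnt3a-CM for 15 h. Cytosolic proteins were western blotted with a β-catenin antibody, then reprobed for actin as the fraction control, with HRP secondary and ECL detection.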
On the technique in general: A western blot detects proteins with antibodies after separation by electrophoresis.
Regarding `CC(=O)Oc1cccc(/C=C/C(=O)O[C@H]2Cc3cc4ccc(=O)oc4cc3OC2(C)C)c1`, the outcome was Active.

The target in another test is T1, Catenin beta-1 (Homo sapiens). As to the kind of experiment: Downregulation of cytoplasmic beta-catenin levels in human PC3 cells after 15 hrs by Western blot analysis. It is filed as cell-based. The settings on record: PC-3. Put shortly:
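Cytosolic fractions from PC3 cells (DMEM, 10% FBS) treated with vehicle (DMSO) or compound were western blotted with a β-catenin antibody, then reprobed with anti-actin as the fraction control.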
Consider `CC(=O)Oc1cccc(/C=C/C(=O)O[C@H]2Cc3cc4ccc(=O)oc4cc3OC2(C)C)c1`, for which the Activity entry is “Dose-dependent effect”.

Another test shares this target. As to the kind of experiment: Inhibition of beta-catenin levels in human PC3 cells assessed as downregulation of cyclinD1 levels at 12.5 to 50 uM after 15 hrs by Western blot analysis. The test is classed as cell-based. To be noted: PC-3. Put shortly: (§1)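 PC3 cells were incubated with vehicle (DMSO) or compound for 15 h. Cell extracts were western blotted with anti-cyclin D1 and anti-myc antibodies, then reprobed with anti-actin as the control, with ECL detection.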
For the compound `CC(=O)Oc1cccc(/C=C/C(=O)O[C@H]2Cc3cc4ccc(=O)oc4cc3OC2(C)C)c1`, the inhibition entry was “Active”.

For another test the target is unchanged. As to the kind of experiment: Inhibition of beta-catenin levels in human PC3 cells assessed as downregulation of c-myc levels at 12.5 to 50 uM after 15 hrs by Western blot analysis. The test is classed as cell-based. The settings on record: PC-3. Put shortly: as §1
As to `CC(=O)Oc1cccc(/C=C/C(=O)O[C@H]2Cc3cc4ccc(=O)oc4cc3OC2(C)C)c1`, the inhibition result is “Active”.

System in a further test: not listed separately
As to the kind of experiment: Antitumor activity against human PC3 cells xenografted in athymic nude mouse at 50 mg/kg, ip administered daily for 5 weeks. The test is classed as functional. The settings on record: PC-3, ip, 840 h, read-out: TGI.
In the case of `CC1(C)Oc2cc3oc(=O)ccc3cc2C[C@@H]1OC(=O)/C=C/c1ccc(O)c(O)c1`, the inhibition in vivo at 50 mg/kg is above 80%.

System in a further test: not listed separately
In words: Inhibition of Wnt/beta-catenin pathway in human HEK293 cells after 15 hrs by TOPflash dual luciferase reporter gene assay. It is filed as cell-based. The settings on record: HEK293, 15 h.
`CC(C)=CC(=O)O[C@H]1Cc2cc3ccc(=O)oc3cc2OC1(C)C` [DECURSIN]: the pIC50 was 3.75. The same measure, in the same setting: the result for `CC1(C)Oc2cc3oc(=O)ccc3cc2C[C@@H]1OC(=O)/C=C/c1ccc(O)c(O)c1` reads 4.91.

These data come from ChEMBL document CHEMBL3826880, “Synthesis and evaluation of (+)-decursin derivatives as inhibitors of the Wnt/β-catenin pathway” (Bioorg Med Chem Lett, 2016).
